Reference: PubChem BioAssay AID822 (SRMLSC, 2007)

Tested on: HUVEC proliferation, viability ATP luminescence
Test: HUVEC proliferation inhibition, dose response, cell-based, ATP luminescence (AID 822);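 also: cells exposed to compound for 72 h before the ATP read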
Procedure, shortened: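 Assay system: HUVEC primary endothelial cells, low passage (≤12) | Doses: 0.039–20 µM, 0.2% DMSO | Incubation: 72 h compound exposure at 37 °C | Detection: CellTiter-Glo ATP luminescence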

SMILES | EC50 [µM]
Cc1nn(-c2ccc(Cl)cc2)c2sc(C(=O)N3CCN(c4ccccn4)CC3)cc12 | 19
CC1(C)CC(=O)C2=C(C1)Oc1nc3ccccc3cc1C2C(C#N)C#N (stereo not drawn) | 11.4
Cc1nc2sccn2c(=O)c1CCN1CCC(=C(c2ccc(F)cc2)c2ccc(F)cc2)CC1 | 8.98
COc1ccc(NC(=O)c2ccccc2NC(=O)COc2ccccc2)cc1 | 11.2
COc1ccc(-n2nc(C(=O)NCc3ccco3)c3c4ccccc4n(C)c3c2=O)cc1Cl | 19.7
Cc1cc(C)c2oc(-c3cccc(NC(=O)c4ccc(F)cc4)c3)nc2c1 | 19.3
COc1ccc2[nH]c(=O)c(CN(C3CCCCC3)C(c3nnnn3Cc3ccco3)C(C)C)cc2c1 (stereo not drawn) | 8.72
CCOC(=O)N1CCc2c(sc(NC(=O)c3ccc(S(=O)(=O)N4CCCC4)cc3)c2C#N)C1 | 17.5
NS(=O)(=O)c1ccc(N=Cc2c(O)n(C3CCCCC3)c(=O)n(C3CCCCC3)c2=O)cc1 | 5
Cc1ccccc1-n1ncc2c([N+](=O)[O-])cc([N+](=O)[O-])cc21 | 9.29
Cc1ccc2c(c1)NC(=O)C(CC(=O)NCCCN1CCN(c3cc(Cl)ccc3C)CC1)O2 (stereo not drawn) | 7.12
Cc1cc(/C=N/n2cnnc2)c(C)n1-c1ccccc1 | 19.8
COc1ccc(C(=O)Nc2ccccc2C(=O)N(Cc2ccco2)C(C(N)=O)C(C)C)cc1 (stereo not drawn) | 14.6
CCc1cc(-c2n[nH]c(C)c2Oc2ccc(C(C)C)cc2)c(O)cc1O | 6.36
O=C1CSC(=S)N1Cc1cccnc1 | 19.2
CCCc1[nH]nc2c1C(c1ccc(Br)s1)C(C#N)=C(N)O2 (stereo not drawn) | 8.67
Cc1nc2c(C(=O)NCCC(C)C)c[nH]n2c(=O)c1Cc1ccccc1F | 7.02
COC(=O)/C(=C\Nc1ccc(Cl)cc1Cl)NC(=O)c1ccc(Cl)cc1Cl | 7.64
CCOC(=O)c1cnc(-n2nc(C)cc2C)nc1NCCc1ccccc1 | 12.7
CC1=CC(C)(C)N2C(=O)C3(C(C#N)=C(N)Oc4cc(O)ccc43)c3c(C)c(C)cc1c32 (stereo not drawn) | 6.14
CN1CCN(c2ccc(NC(=O)c3cccc(OCc4ccccc4)c3)cc2)CC1 | 11.4
CCOc1cc2nc(-c3ccc(OC)c(OC)c3)nc(N3CCOCC3)c2cc1OC | 5.27
CN1CCN(c2ccccc2NC(=O)c2ccc(-c3ccc(Cl)cc3Cl)o2)CC1 | 6.37
CC[n+]1cc(-c2ccccc2)nc(N2CCOCC2)n1 | 9.86
CC1CCC(C(=O)c2c(O)c3ccccc3oc2=O)CC1 (stereo not drawn) | 7.71
Cc1cc(C)n(CC(O)Cn2c3ccc(Br)cc3c3cc(Br)ccc32)c(=O)n1 (stereo not drawn) | 10.7
Cc1ccc(S(=O)(=O)c2c(C)nn(C(C)(C)C)c2OC(=O)c2cccs2)cc1 | 8.95

SMILES | EC50 [µM]
COc1ccccc1NC(=O)CC1C(=O)NCCN1C(=O)Nc1ccc(Cl)c(Cl)c1 (stereo not drawn) | 10.8
COc1ccc(-n2nnnc2S(=O)(=O)CC(=O)N2CCCCC2)cc1 | 7.76
Cc1cccc(NC(=O)Nc2cccc(Oc3c(F)c(F)c(F)c(F)c3F)c2)c1 | 15.3
Cc1ccc(/C=C/C(=O)c2ccccc2)cc1 | 17.1
O=C1C2=C(NC(=S)NC2c2ccc(Cl)cc2)NC(c2ccc(Cl)cc2)N1c1ccc(Cl)cc1 (stereo not drawn) | 5.96
O=C(Nc1ccc2nn(-c3ccccc3)nc2c1)c1ccc2c(c1)OCO2 | 20.8
COc1ccc(CNC(=O)C(C#N)c2nc3ccccc3nc2N2CCN(C)CC2)cc1 (stereo not drawn) | 6.92
c1ccc(-c2nc3nonc3nc2-c2ccccc2)cc1 | 3.46
COc1ccccc1OCC(=O)Nc1cccc(-c2nc3ccccc3o2)c1 | 13.7
CC1(C)Cc2c(c(N3CCOCC3)nc3snc(N)c23)CO1 | 11
Cn1c(=O)n(C)c2cc(NC(=O)CCl)ccc21 | 12.2
Cc1ccccc1-c1nc(CN2CCC(C(=O)NCCCN3CC(C)CC(C)C3)CC2)c(C)o1 (stereo not drawn) | 4.85
CC(=O)SC(C[N+](=O)[O-])c1cn(C(C)=O)c2ccccc12 (stereo not drawn) | 6.72
Cc1cc(C)n(-c2nc(NCCC(C)C)c3c4c(sc3n2)COC(C)(C)C4)n1 | 14.5
CCCCN(Cc1ccco1)C(=O)c1cc2c(=O)[nH]c3ccc(C)cc3c2s1 | 4.57
CCc1ccc(-c2nc(CN3CCC(C(=O)N4CCN(c5ccccn5)CC4)CC3)c(C)o2)cc1 | 14.2
Oc1ccc(Cl)cc1-c1cc(-c2ccco2)[nH]n1 | 13.7
CCCCN(C)S(=O)(=O)c1ccc(C(=O)Nc2nnc(-c3cccs3)o2)cc1 | 1.69
CCOc1ccc2nc(NC(=O)CN3CCC(n4nnc5cc(F)ccc54)CC3)sc2c1 | 8.42
Cc1ccc(NC(=O)c2cc(NC(=O)c3ccco3)ccc2N2CCCCC2)cc1 | 17.9
Cc1cc(C)c2c(c1)SC1=NC(c3ccccc3)(C(F)(F)F)NC(=O)N12 (stereo not drawn) | 8.47
Cc1ccc(Cn2nc(C)c(NC(=O)c3cc(-c4ccc5c(c4)OCO5)on3)c2C)cc1 | 10.2
O=C(CCC1CCCC1)c1c(O)c2ccccc2oc1=O | 4.67
CC(C)c1nnc(NC(=O)CCS(=O)(=O)c2nc(-c3cccs3)cc(C(F)(F)F)n2)s1 | 9.9
COc1cc(/C=c2\s/c(=C(/C#N)C(=O)N3CCCC3)n(-c3ccccc3)c2=O)ccc1O | 16.3
CC1(C)Cc2c(C#N)c(N3CCN(C(=O)c4ccco4)CC3)nc(Cc3ccccc3)c2CO1 | 7.74
